# Source: ChEMBL document CHEMBL3351576, “Five new quassinoids and cytotoxic constituents from the roots of Eurycoma longifolia” (Bioorg Med Chem Lett, 2014)
# Columns and labels:
# [1] = tested on: HeLa; experiment: Cytotoxicity against human HeLa cells assessed as cell viability at 10 uM by SRB assay; assay type: functional; conditions: read-out: Activity
# Procedure, shortened: (§1)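 Modified sulforhodamine B (SRB) protein-stain assay. Each human cancer line was exposed to 1, 10 and 100 µM of each isolated root constituent. The read-out is relative cell viability (%), reported as mean ± error.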
# [2] = tested on: A549; experiment: Cytotoxicity against human A549 cells assessed as cell viability at 10 uM by SRB assay; assay type: functional; conditions: read-out: Activity; procedure, shortened: as §1
# [3] = tested on: HeLa; experiment: Cytotoxicity against human HeLa cells assessed as cell viability at 1 uM by SRB assay; assay type: functional; conditions: read-out: Activity; procedure, shortened: as §1
# [4] = tested on: HeLa; experiment: Cytotoxicity against human HeLa cells assessed as cell viability at 100 uM by SRB assay; assay type: functional; conditions: read-out: Activity; procedure, shortened: as §1
# [5] = tested on: A549; experiment: Cytotoxicity against human A549 cells assessed as cell viability at 1 uM by SRB assay; assay type: functional; conditions: read-out: Activity; procedure, shortened: as §1
# [6] = tested on: A549; experiment: Cytotoxicity against human A549 cells assessed as cell viability at 100 uM by SRB assay; assay type: functional; conditions: read-out: Activity; procedure, shortened: as §1
# [7] = tested on: HeLa; experiment: Cytotoxicity against human HeLa cells by SRB assay; assay type: functional, cell-based
Structure (SMILES),viability at 10 µM [1],viability at 10 µM [2],viability at 1 µM [3],viability at 100 µM [4],viability at 1 µM [5],viability at 100 µM [6],IC50 [7]
CC1=CC(=O)O[C@H]1[C@@]1(C)C[C@H]2OC(=O)[C@H](O)[C@@]3(O)[C@@H](C)C(=O)C(O)=C1[C@@]23CO,103%,104%,102%,106%,102%,103%,
CC1=CC(=O)[C@@H](O)[C@]2(C)[C@H]3[C@]4(O)OC[C@@]35[C@@H](C[C@@H]12)OC(=O)[C@H](O)[C@@]5(O)[C@H](C)[C@H]4O [PASAKBUMIN C],102%,101%,99.8%,101%,99.2%,99.8%,
COc1cccc2c1C(=O)c1c(O)c3c(c(O)c1C2=O)C[C@@](O)(C(=O)CO)C[C@@H]3O[C@H]1C[C@H](N)[C@@H](O)[C@H](C)O1 [EPIRUBICIN],24.3%,0.61%,,,,,
C=C1C[C@H](O)[C@@H](O)[C@]2(C)[C@H]3[C@@H](O)[C@H](O)[C@H](C)[C@@H]4C(=O)O[C@H]([C@H](O)[C@@H]12)[C@]34C,101%,101%,99.7%,98.7%,96.8%,101%,
CC1=CC(=O)[C@@H](O)[C@@]2(C)[C@H]1CC(=O)[C@@]1(C)[C@H]3C(=O)O[C@H]([C@@H]3C)[C@H](O)[C@@H]12 [EURYCOMALACTONE],77.7%,71.5%,105%,44.5%,101%,41.5%,
CC1=CC(=O)[C@@H](O)[C@]2(C)[C@H]3[C@]4(O)OC[C@@]35[C@@H](C[C@@H]12)OC(=O)[C@H](O)[C@@]5(O)[C@]1(CO1)[C@H]4O,101%,102%,101%,61.7%,96.2%,99.1%,
CC1=C2C[C@H]3OC(=O)[C@H](O)[C@@]4(O)[C@@H](C)[C@]5(O)C(=O)OC[C@]34C5[C@@]2(C)[C@H](O)[C@@H](O)C1 (some centres not stated),105%,103%,106%,103%,103%,103%,
C=C1[C@@H](O)[C@@]2(O)OC[C@]34[C@H]2[C@@]2(C)[C@H](O)C(=O)C=C(C)[C@@H]2C[C@H]3OC(=O)[C@H](O)[C@@]14O [EURYCOMANONE],97.5%,101%,101%,47%,96.8%,87.2%,
CC1=CC(=O)[C@@H](O)[C@]2(C)[C@H]3[C@@H](O)[C@H](O)[C@H](C)[C@]4(O)[C@@H](O)C(=O)O[C@H](C[C@@]12O)[C@]34C,103%,101%,101%,100%,99.8%,99.3%,
C[C@H]1[C@H]2OC(=O)[C@@H]1[C@]1(C)C(=O)C=C3[C@@](C)(O)C[C@H](O)[C@@H](O)[C@]3(C)C1[C@H]2O (some centres not stated),102%,102%,101%,102%,96.6%,101%,
CC1=CC(=O)O[C@H]1[C@@]1(C)C[C@H]2OC(=O)[C@H](O)[C@@]3(O)[C@@H](C)[C@@H](O)[C@H](O)[C@H]1[C@@]23C,104%,102%,104%,103%,102%,100%,
CC1=CC(=O)[C@@H](O)[C@]2(C)[C@H]3[C@@H](O)[C@H](O)[C@H](C)[C@]4(O)[C@@H](O)C(=O)O[C@H](C[C@@H]12)[C@]34C,71.6%,86.4%,101%,21%,99.5%,43.3%,48.2 µM
C=C1C(=O)C(O)=C2[C@@](C)([C@@H]3OC(=O)C=C3C)C[C@H]3OC(=O)[C@H](O)[C@]1(O)[C@@]23CO,104%,102%,102%,101%,100%,100%,
CC1=CC(=O)O[C@H]1[C@@]1(C)C[C@H]2OC(=O)[C@H](O)[C@@]3(O)[C@H](C)C(=O)C(O)=C1[C@@]23CO,104%,104%,102%,106%,101%,104%,
CC1=CC(=O)[C@@H](O)[C@@]2(C)[C@H]1[C@@H](O)[C@H]1OC(=O)C3[C@@H](C)[C@H](O)[C@H](O)[C@H]2[C@]31C (some centres not stated) [LONGILACTONE],102%,99.8%,101%,66.9%,99.7%,66.1%,
